Activity, viability and IC50 data for one molecule are collected here from ChEMBL document CHEMBL3875168, “Synthesis and apoptosis inducing studies of triazole linked 3-benzylidene isatin derivatives” (Eur J Med Chem, 2016).

Activity calls are given as the source filed them. The calls are words filed in the database; no cut-off is given here.

Usually IC50 stands for the midpoint of a concentration-inhibition curve.

The nature of assay [1]: Cell cycle arrest in human DU145 cells assessed as accumulation at G0/G1 phase at 5 uM after 24 hrs by propidium iodide staining-based flow cytometry (reference value: 62.81%). The conditions noted are these: DU-145. The format is functional. The gist of the method:
(§1)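 Compound given to DU145 at 2.5 and 5.0 μM for 24 h alongside untreated cells. Cells harvested, PBS-washed, fixed in ice-cold 70% ethanol, then stained 30 min at 37 °C in the dark with propidium iodide (50 μg/mL) plus RNase A (20 μg/mL) in 0.1% Triton X-100. About 10000 events per sample read by flow cytometry; a representative of three independent experiments is shown.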
A general note: Flow cytometry measures light scatter and fluorescence of single cells or particles in a stream.

The subject of assay [2] is DU-145. Put plainly: Induction of apoptosis in human DU145 cells assessed as increase in intracellular reactive oxygen species at 2.5 to 5 uM after 24 hrs in presence of N-acetyl cysteine by DCFDA dye based spectrofluorometer. It counts as functional, cell-based.
Assay [3] relates to DU-145. The experiment in a line: Induction of apoptosis in human DU145 cells assessed as increase in cytochrome c level after 48 hrs by Western blot analysis. It counts as functional, cell-based. Background: Immunoblotting shows a protein as a band on a membrane.
For assay [4], the system named is DU-145. The experiment in a line: Induction of apoptosis in human DU145 cells assessed as viable cells at 2.5 uM after 24 hrs by Annexin V-FITC/propidium iodide staining based flow cytometry (reference value: 90.32%). It counts as functional. The conditions noted are these: DU-145, 24 h, read-out: Activity.
Assay [5] has as its system DU-145. The experiment in a line: Induction of apoptosis in human DU145 cells assessed as increase in Bax level after 48 hrs by Western blot analysis. The format is functional, cell-based.
Assay [6] relates to DU-145. The experiment in a line: Induction of apoptosis in human DU145 cells assessed as condensation of nucleus at 2.5 to 5 uM after 48 hrs by DAPI staining based fluorescence microscopic method. The format is functional, cell-based. The procedure, abridged:
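DU145 treated for 48 h, PBS-washed, permeabilized with 0.1% Tween 20 for 10 min and stained with 1 μM DAPI. Nuclear morphology of control and treated cells viewed by fluorescence microscopy (excitation 359 nm, emission 461 nm) at 200x.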

Assay [7] has as its system DU-145. The experiment in a line: Induction of apoptosis in human DU145 cells assessed as necrotic cells at 2.5 uM after 24 hrs by Annexin V-FITC/propidium iodide staining based flow cytometry (reference value: 2.14%). The format is functional.
Assay [8] in a line: Cytotoxicity against human A549 cells assessed as cell growth inhibition after 48 hrs by MTT assay. It counts as functional, cell-based. The conditions noted are these: A549, 48 h. The procedure, abridged:
(§2)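 Cell lines (NCCS) grown in DMEM or RPMI with 10% FBS and antibiotic-antimycotic at 37 °C, 5% CO2, 90% humidity. Cells seeded at 3-5×10^3 per well, treated 48 h with serial dilutions in medium beside vehicle control. Medium replaced with MTT (0.5 mg/mL) for 4 h, absorbance read at 570 nm. IC50 taken from concentration-response curves; sunitinib served as reference.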

Assay [9] in a line: Cytotoxicity against human HeLa cells assessed as cell growth inhibition after 48 hrs by MTT assay. The format is functional, cell-based. The gist of the method: as §2
The subject of assay [10] is DU-145. Put plainly: Induction of apoptosis in human DU145 cells assessed as late apoptotic cells at 2.5 uM after 24 hrs by Annexin V-FITC/propidium iodide staining based flow cytometry (reference value: 5.4%). The format is functional.
The subject of assay [11] is DU-145. The experiment in a line: Induction of apoptosis in human DU145 cells assessed as viable cells at 5 uM after 24 hrs by Annexin V-FITC/propidium iodide staining based flow cytometry (reference value: 90.32%). The format is functional. The note with it: DU-145, 24 h, read-out: Activity.
The test system of assay [12] is DU-145. The experiment in a line: Induction of mitochondrial membrane potential loss in human DU145 cells at 1.25 uM after 24 hrs by flow cytometry (reference value: 5.39%). The format is functional.
Assay [13] can be described thus: Cell cycle arrest in human DU145 cells assessed as accumulation at G2/M phase at 2.5 uM after 24 hrs by propidium iodide staining-based flow cytometry (reference value: 29.66%). The note with it: DU-145. The format is functional. The procedure, abridged:
as §1

Assay [14] deals with DU-145. Put plainly: Induction of mitochondrial membrane potential loss in human DU145 cells after 24 hrs by flow cytometry. The format is functional, cell-based.

Turning to `O=C1Nc2ccc(C(c3ccccc3)c3ccccc3)cc2/C1=C/c1cccc(OCc2cn(Cc3ccccc3)nn2)c1`, the Activity was 10.1% in [1]; 4.41% in the assay with DU-145 [7]; 13% in the assay on DU-145 [10]; 64.28% with DU-145 [12]; 43.7% in assay [13]; “Dose-dependent effect” in the assay with DU-145 [14]. The outcome in the assay on DU-145 [2], in the assay with DU-145 [3], with DU-145 [5] and in the assay on DU-145 [6] was Active. Further, the viability at 2.5 µM in the assay on DU-145 [4] stood at 64.5%. In addition, the 50% inhibitory concentration (IC50) in [8] was 14.7 µM; in assay [9], 4.28 µM. Besides, in the assay on DU-145 [11], the viability at 5 µM stood at 45.9%.
